# Results published in ChEMBL document CHEMBL1821655, “Identification of SQ609 as a lead compound from a library of dipiperidines” (Bioorg Med Chem Lett, 2011).
# Activity calls are given as the source filed them. No cut-off for these calls is given here.
# Tests used:
# [1] = system: Mycobacterium tuberculosis; assay: Antimycobacterial activity against Mycobacterium tuberculosis H37Rv ATCC 25618 after 10 to 14 days by microplate alamar blue assay; format: functional
# J774.A1 = assay: Cytotoxicity against mouse J774A1 cells assessed as cell aggregation at 4 ug/ml; format: cell-based
# [2] = system: Mycobacterium tuberculosis; assay: Antimycobacterial activity against recombinant strain Mycobacterium tuberculosis Rv0341 by firefly luciferase reporter gene assay; format: functional, organism-based
# Procedure, shortened: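 Recombinant Mtb carrying a promoter fused to firefly luciferase, which is activated and produces light when cell wall biosynthesis is inhibited. High-throughput luminescence read-out.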
# [3] = system: Mycobacterium tuberculosis; assay: Antimycobacterial activity against Mycobacterium tuberculosis H37Rv infected in C3H/HeNCrlBR mouse assessed as prevention of body weight loss at 10 mg/kg, po administered 7 days after infection for 2 weeks measured after 10 to 15 days relative to control; format: functional, organism-based; set-up: dose 10 mg/kg
# Procedure, shortened: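 Treatment began 7 days after infection: oral gavage once daily at 10 mg/kg for 2 wk. Body weights tracked from day 0 through day 21 and compared with uninfected mice and infected placebo-treated mice. Mortality was followed after therapy ended.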
# [4] = system: Mycobacterium tuberculosis; assay: Antimycobacterial activity against Mycobacterium tuberculosis pSMT1 infected in mouse J774A.1 ATCC TIB-67 cells assessed as viable bacterial count at 4 ug/ml for 4 days followed by 3 days incubation in drug-free medium by luciferase reporter gene assay; format: functional
# [5] = system: Mycobacterium tuberculosis; assay: Antimycobacterial activity against Mycobacterium tuberculosis pSMT1 infected in mouse J774A.1 ATCC TIB-67 cells assessed as inhibition of intracellular bacterial growth at MIC for 4 days followed by 3 days incubation in drug-free medium by luciferase reporter gene assay; format: functional
# [6] = system: Mycobacterium tuberculosis; assay: Antimycobacterial activity against Mycobacterium tuberculosis pSMT1 infected in mouse J774A.1 ATCC TIB-67 cells assessed as viable bacterial count at 0.125 ug/ml for 4 days followed by 3 days incubation in drug-free medium by luciferase reporter gene assay; format: functional
# Procedure, shortened: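 Mtb-infected J774A.1 mouse macrophages exposed to drug for 4 days, then medium replaced with drug-free medium and cultures incubated 3 more days. Triplicate wells lysed on day 0 and day 7 and viable bacteria measured as relative light units. Isoniazid control at 0.125 μg/ml.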
compound,measurement,setting,value
OCC1CCCN(CC2CCN(CC(c3ccccc3)c3ccccc3)CC2)C1 (stereo not drawn),MIC,[1],40 mg/L
c1ccc(CC2CCN(CC3CCN(CC(c4ccccc4)c4ccccc4)CC3)CC2)cc1,MIC,[1],11 mg/L
OC1CCN(CC2CCN(CC(c3ccccc3)c3ccccc3)CC2)CC1,Activity,J774.A1,Toxic
same,Activity,[1],Active
same,MIC,[1],4 mg/L
same,Activity,[2],Active
same,Activity,[3],Active
OC1CCN(CC2CCN(CC34CC5CC(CC(C5)C3)C4)CC2)CC1,Activity,[1],Active
same,MIC,[1],4 mg/L
same,Activity,[2],Active
same,Activity,[4],354 RLU
same,inhibition (INH),[5],>90%
same,Activity,[3],Active
OC1CCN(CC2CCN(CCOc3ccccc3)CC2)CC1,MIC,[1],8 mg/L
c1ccc(CC2CCN(CC3CCN(CC45CC6CC(CC(C6)C4)C5)CC3)CC2)cc1,MIC,[1],10 mg/L
c1ccc(CC2CCN(CC3CCN(CCC45CC6CC(CC(C6)C4)C5)CC3)CC2)cc1,MIC,[1],5 mg/L
OC1CCN(CC2CCN(CC3CCCCCC3)CC2)CC1,MIC,[1],14 mg/L
OC1CCN(CC2CCN(CCC34CC5CC(CC(C5)C3)C4)CC2)CC1,MIC,[1],15 mg/L
CCC(CN1CCC(CN2CCC(O)CC2)CC1)c1ccccc1 (stereo not drawn),MIC,[1],8 mg/L
CC(C)=CCC/C(C)=C/CN1CCC(CN2CCC(Cc3ccccc3)CC2)CC1,MIC,[1],20 mg/L
NNC(=O)c1ccncc1 [ISONIAZID],Activity,[6],4 RLU
OC1CCN(CC2CCN(C3C4CC5CC(C4)CC3C5)CC2)CC1 (stereo not drawn),Activity,[1],Active
same,Activity,[2],Active
